The values that follow come from ChEMBL document CHEMBL5500359, “Identification of a new bisindolinone arresting IGROV1 cells proliferation” (Eur J Med Chem, 2024).

The subject of assay [1] is Panel NCI-60 (60 carcinoma cell lines). As to the kind of experiment: Cell growth inhibition of human Panel NCI-60 (60 carcinoma cell lines) incubated for 48 hrs by SRB assay. In kind it is functional. The method in brief:
(§1)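 NCI-60 five-concentration screen: lines seeded 5×10^3–4×10^4 cells/well depending on line; compound diluted in fresh medium at scalar concentrations 0–100 or 0–1000 μM; 48 h exposure, in situ fixation, sulforhodamine B protein staining, optical density read; GI50, TGI and LC50 per NCI procedures; panel mean = mean graph midpoint.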

A short description of assay [2]: Cytostatic activity against human Leukemia cancer cells incubated for 48 hrs by SRB assay. In kind it is functional, Leukemia cell. The procedure, abridged: as §1
On the technique in general: Sulforhodamine B stains cellular protein and so reports cell mass.

Assay [3] has as its system Breast cancer cell line. As to the kind of experiment: Cytotoxicity against human Breast cancer cells incubated for 48 hrs by SRB assay. In kind it is functional. The method in brief:
as §1

For a further assay, the system named is NSCLC. Kind of assay: Cell growth inhibition of human NSCLC cells incubated for 48 hrs by SRB assay. In kind it is functional. The procedure, abridged:
as §1

Assay [4] has as its system Panel NCI-60 (60 carcinoma cell lines). As to the kind of experiment: Cytostatic activity against human Panel NCI-60 (60 carcinoma cell lines) incubated for 48 hrs by SRB assay. It counts as functional. The procedure, abridged:
as §1

In assay [5] the test system is CNS carcinoma cell. As to the kind of experiment: Cytostatic activity against human CNS carcinoma cells incubated for 48 hrs by SRB assay. It counts as functional. The method in brief:
as §1

Assay [6] concerns Melanoma cell line. As to the kind of experiment: Cell growth inhibition of human Melanoma cells incubated for 48 hrs by SRB assay. In kind it is functional. The method in brief: as §1
For assay [7], the system named is Ovarian cancer cell line. As to the kind of experiment: Cytotoxicity against human Ovarian cancer cells incubated for 48 hrs by SRB assay. It counts as functional. The procedure, abridged:
as §1

Assay [8] concerns Renal cancer cell line. Kind of assay: Cell growth inhibition of human Renal cancer cells incubated for 48 hrs by SRB assay. It counts as functional. The procedure, abridged:
as §1

Assay [9] concerns Colon carcinoma cell. As to the kind of experiment: Cytostatic activity against human Colon carcinoma cells incubated for 48 hrs by SRB assay. It counts as functional. The method in brief: as §1
The subject of assay [10] is Melanoma cell line. As to the kind of experiment: […] against human Melanoma cells incubated for 48 hrs by SRB assay. In kind it is functional. The following applies: read-out: LC50 (the source's name). The method in brief:
(§2)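 NCI DTP five-concentration screen. Cells were seeded at 5 × 10³–4 × 10⁴ cells/well, depending on the line. Compounds were diluted in fresh medium and added at scalar concentrations over 0–1000 µM or 0–100 µM. After 48 h the cells were fixed in situ, stained with sulforhodamine B, and optical density was read. GI50, TGI and LC50 were derived by NCI procedures, and the panel mean is the mean graph midpoint.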

Assay [11] is described as follows: Cell growth inhibition of human Leukemia cancer cells incubated for 48 hrs by SRB assay. In kind it is functional. The method in brief: as §1
The subject of another assay is Prostatic carcinoma cell. Kind of assay: Cell growth inhibition of human Prostate carcinoma cells incubated for 48 hrs by SRB assay. In kind it is functional. The procedure, abridged: as §1
Assay [12] can be described thus: Cytotoxicity against human Leukemia cancer cells incubated for 48 hrs by SRB assay. In kind it is functional. The following applies: Leukemia cell, read-out: LC50 (the source's name). The method in brief: as §2
For assay [13], the system named is CNS carcinoma cell. Kind of assay: Cell growth inhibition of human CNS carcinoma cells incubated for 48 hrs by SRB assay. In kind it is functional. The method in brief:
as §1

Assay [14] deals with Ovarian cancer cell line. As to the kind of experiment: Cytostatic activity against human Ovarian cancer cells incubated for 48 hrs by SRB assay. In kind it is functional. The method in brief:
as §1

The subject of assay [15] is Colon carcinoma cell. As to the kind of experiment: Cytotoxicity against human Colon carcinoma cells incubated for 48 hrs by SRB assay. In kind it is functional. The procedure, abridged:
as §1

Assay [16] concerns Renal cancer cell line. Kind of assay: Cytostatic activity against human Renal cancer cells incubated for 48 hrs by SRB assay. It counts as functional. The procedure, abridged:
as §1

Assay [17] has as its system Breast cancer cell line. Kind of assay: Cytostatic activity against human Breast cancer cells incubated for 48 hrs by SRB assay. In kind it is functional. The procedure, abridged: as §1
The test system of assay [18] is Breast cancer cell line. As to the kind of experiment: Cell growth inhibition of human Breast cancer cells incubated for 48 hrs by SRB assay. It counts as functional. Particulars: read-out: LC50 (the source's name). The procedure, abridged: as §2

Broadly, the GI50 is the concentration at which growth is held to half of that of the control. Read a high GI50 as lower sensitivity of the cells. For orientation: TGI means the concentration at which net growth stops. A higher TGI goes with lower sensitivity of the cells. Consider `Cc1cc2c(cc1O)/C(=C\c1cc(C(C)(C)C)cc(C=O)c1O)C(=O)N2`, for which the GI50 in assay [1] amounted to 1910 nM; in the assay with Renal cancer cell line [8] it was 2570 nM; in assay [11], 680 nM; in the assay with CNS carcinoma cell [13] it was 1200 nM. For the same compound, the GI turned out to be 3.72 µM in assay [2]; 77.62 µM in the assay with Breast cancer cell line [3]; 3.47 µM in the assay with NSCLC; 8.91 µM in [4]; 10 µM in the assay with CNS carcinoma cell [5]; 1.78 µM with Melanoma cell line [6]. Moreover, the GI was 56.23 µM in the assay with Ovarian cancer cell line [7], 0.87 µM in the assay with Prostatic carcinoma cell, 38.02 µM with Colon carcinoma cell [15] and 11.48 µM with Renal cancer cell line [16]. Besides, the TGI with Colon carcinoma cell [9] was determined as 11.5 µM; in the assay on Ovarian cancer cell line [14] it was 9.55 µM; in the assay with Breast cancer cell line [17], 14.8 µM. The results for the CC50 (with Melanoma cell line [10]; in assay [12]; in the assay with Breast cancer cell line [18]) were 5.75 µM, 81.3 µM and 1.82 µM, respectively.
Turning to `COc1ccc2[nH]c(Cl)c(/C=C3/C(=O)N(C)c4cc5c(cc43)/C(=C\c3c(Cl)[nH]c4ccc(OC)cc34)C(=O)N5C)c2c1`, the GI50 in assay [1] turned out to be 2040 nM; in the assay with Renal cancer cell line [8], 1780 nM; in assay [11], 2240 nM; with CNS carcinoma cell [13], 1740 nM. Further, the GI in assay [2] is 6.17 µM; in the assay on Breast cancer cell line [3], 21.88 µM; in the assay with NSCLC, 1.78 µM; in [4], 4.9 µM; in the assay with CNS carcinoma cell [5] it was 4.07 µM; in the assay with Melanoma cell line [6], 2.04 µM. The GI was determined as 12.59 µM in the assay on Ovarian cancer cell line [7], 1.95 µM in the assay with Prostatic carcinoma cell, 11.75 µM in the assay with Colon carcinoma cell [15] and 4.47 µM in the assay on Renal cancer cell line [16]. For the same compound, the TGI in the assay on Colon carcinoma cell [9] stood at 4.68 µM; in the assay on Ovarian cancer cell line [14], 4.69 µM; with Breast cancer cell line [17], 6.31 µM. The figures for the CC50 (in the assay on Melanoma cell line [10]; in assay [12]; in the assay on Breast cancer cell line [18]) were 4.9 µM, 89.1 µM and 3.16 µM, respectively.
For the compound `COc1ccc(OC)c2c1NC(=O)/C2=C/c1cccc(/C=C2/C(=O)Nc3c(OC)ccc(OC)c32)c1`, the GI50 in assay [1] was found to be 5890 nM; in the assay on Renal cancer cell line [8], 7080 nM; in [11] it was 2690 nM; with CNS carcinoma cell [13], 4680 nM. Also, the GI stood at 95.5 µM in assay [2]; 9.33 µM in the assay on NSCLC; 72.44 µM in [4]; 100 µM with CNS carcinoma cell [5]; 7.24 µM in the assay with Melanoma cell line [6]; 5.89 µM in the assay on Prostatic carcinoma cell. Also, the GI in the assay on Renal cancer cell line [16] is 81.28 µM. Besides, the TGI in the assay with Colon carcinoma cell [9] amounted to 63.1 µM; in the assay on Ovarian cancer cell line [14], 69.2 µM; with Breast cancer cell line [17], 81.3 µM. For the same compound, the results for the CC50 in the assay on Melanoma cell line [10] and in the assay on Breast cancer cell line [18] were 61.7 µM and 5.37 µM, respectively.
Turning to `O=C1Nc2ccc(F)cc2/C1=C\c1cccc(/C=C2/C(=O)Nc3ccc(F)cc32)c1`, the GI50 was 1620 nM in assay [1], 1580 nM in the assay on Renal cancer cell line [8], 1660 nM in assay [11] and 1350 nM with CNS carcinoma cell [13]. For the same compound, the GI in [2] was found to be 9.77 µM; in the assay on NSCLC, 1.82 µM; in assay [4], 4.47 µM; with CNS carcinoma cell [5], 3.24 µM; in the assay on Melanoma cell line [6] it was 1.58 µM; with Ovarian cancer cell line [7], 32.4 µM. Also, the GI in the assay on Prostatic carcinoma cell was 1.48 µM; with Colon carcinoma cell [15] it was 9.33 µM; in the assay with Renal cancer cell line [16], 3.47 µM. The figures for the CC50 (in the assay with Melanoma cell line [10]; in [12]; in the assay on Breast cancer cell line [18]) were 10.2 µM, 7.41 µM and 9.33 µM, respectively.
In the case of `COc1cc2c(c(OC)c1OC)C(=Cc1cc(C(C)(C)C)cc(/C=C3\C(=O)Nc4cc(OC)c(OC)c(OC)c43)c1O)C(=O)N2`, the GI50 is 1950 nM in assay [1], 2190 nM in the assay on Renal cancer cell line [8], 2190 nM in assay [11] and 1620 nM in the assay on CNS carcinoma cell [13]. Moreover, the GI in assay [2] worked out at 6.03 µM; in the assay on Breast cancer cell line [3], 50.12 µM; with NSCLC, 1.95 µM; in assay [4] it was 4.37 µM; in the assay with CNS carcinoma cell [5], 3.31 µM; in the assay on Melanoma cell line [6], 1.82 µM. In addition, the GI in the assay on Ovarian cancer cell line [7] amounted to 25.12 µM; in the assay on Prostatic carcinoma cell, 1.91 µM; in the assay on Colon carcinoma cell [15] it was 8.13 µM; with Renal cancer cell line [16], 4.9 µM. The TGI was 3.89 µM in the assay on Colon carcinoma cell [9], 5.13 µM in the assay on Ovarian cancer cell line [14] and 4.9 µM with Breast cancer cell line [17]. In addition, the CC50 in the assay with Melanoma cell line [10] came out at 3.63 µM; in assay [12], 60.3 µM; with Breast cancer cell line [18], 1.86 µM.
